Measured values reported in ChEMBL document CHEMBL6127098, “Discovery of Oral Degraders of the ROS1 Fusion Protein with Potent Activity against Secondary Resistance Mutations” (J Med Chem, 2024).
Each block holds one compound with its values, some of them ahead of it. Active and inactive are the calls of the source. The calls are words filed in the database; no cut-off is given here.

Tests used:
[1] = Inhibition of ROS1-S1986F-G2032R-L2086F mutant/CD74 (unknown origin) expressed in mouse BaF3 cells; assay type: cell-based, Homo sapiens
[2] = Inhibition of ROS1-V2098I mutant/SLC34A2 (unknown origin) expressed in mouse BaF3 cells; assay type: cell-based, Homo sapiens
BaF3 [3] = assay: Antiproliferative activity against mouse BaF3 cells harboring ROS1 G2032R mutant incubated for 72 hrs by Alamar blue reagent based plate reader assay; details: BaF3, 72 h
[4] = PROTAC activity at CRBN/ROS1 in mouse BaF3 cells assessed as ROS1 degradation by immunoblotting assay; assay type: cell-based
How it was run: (§1)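 IL-3-independent Ba/F3 cells expressing CD74-ROS1 variants were treated with compound. ROS1 and phospho-ROS1 were quantified by capillary immunoassay (WES) in duplicate experiments. DC50 is the concentration that lowers ROS1 or p-ROS1 by 50%; Dmax is the maximal degradation.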

BaF3 [5] = assay: Antiproliferative activity against mouse BaF3 cells expressing CD74-ROS1 incubated for 72 hrs by Alamar blue reagent based plate reader assay; assay type: functional, cell-based; details: BaF3, 72 h
How it was run: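 Ba/F3 cells stably expressing CD74- or SLC34A2-ROS1 fusions (wild type or mutant), made by retroviral transduction, selected with puromycin, and grown without IL-3 for ≥2 weeks. Alamar Blue added for 4 h. IC50 from sigmoidal nonlinear regression; mean ± SD of triplicate experiments.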

BaF3 [6] = assay: PROTAC activity at CRBN/ROS1 in mouse BaF3 cells assessed as maximum ROS1 degradation by immunoblotting assay relative to control; assay type: cell-based; how it was run: as §1
[7] = Inhibition of ROS1-G2032R-F2075C mutant/SLC34A2 (unknown origin) expressed in mouse BaF3 cells; assay type: cell-based, Homo sapiens
[8] = Induction of CLK1 (unknown origin) degradation by Western blotting analysis; set-up: species or system Homo sapiens
BaF3 [9] = assay: Induction of ROS1 G2032R/F2075V degradation in mouse BaF3 cells assessed as reduction in ROS1 level by Western blotting analysis; assay type: cell-based; how it was run: as §1
BaF3 [10] = assay: Induction of ROS1 degradation in mouse BaF3 cells assessed as reduction in ROS1 level by Western blotting analysis; assay type: cell-based; how it was run: as §1
[11] = Induction of LTK (unknown origin) degradation by Western blotting analysis; set-up: species or system Homo sapiens
BaF3 [12] = assay: Induction of ROS1 L2026M degradation in mouse BaF3 cells assessed as reduction in ROS1 level by Western blotting analysis; assay type: cell-based; how it was run: as §1
BaF3 [13] = assay: Induction of ROS1 degradation in mouse BaF3 cells assessed as reduction in p-ROS1 level by Western blotting analysis; assay type: cell-based; how it was run: as §1
NCI-H2228 [14] = assay: Induction of FER degradation in human NCI-H2228 cells at 100 nM incubated for 24 hrs by proteomics analysis; assay type: cell-based
How it was run: (§2)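 Lysates in RIPA with protease/phosphatase inhibitors, protein measured by BCA, trypsin-digested and TMT-labelled. Relative abundance taken as the ratio of TMT reporter ions in degrader-treated versus inhibitor-treated cells.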

NCI-H2228 [15] = assay: Induction of ALK degradation in human NCI-H2228 cells at 100 nM incubated for 24 hrs by proteomics analysis; assay type: cell-based; how it was run: as §2
BaF3 [16] = assay: Induction of ROS1 G2032R degradation in mouse BaF3 cells assessed as reduction in p-ROS1 level by Western blotting analysis; assay type: cell-based; how it was run: as §1
BaF3 [17] = assay: Induction of ROS1 L2026M degradation in mouse BaF3 cells assessed as reduction in p-ROS1 level by Western blotting analysis; assay type: cell-based; how it was run: as §1
[18] = Induction of FLT3 (unknown origin) degradation by Western blotting analysis; set-up: species or system Homo sapiens
CD74-ROS1 = CD74-ROS1 (Homo sapiens, UniProt P08922); assay: Inhibition of ROS1/CD74 (unknown origin) expressed in mouse BaF3 cells; assay type: cell-based
Chain of CD74-ROS1 (P04233 whole entry): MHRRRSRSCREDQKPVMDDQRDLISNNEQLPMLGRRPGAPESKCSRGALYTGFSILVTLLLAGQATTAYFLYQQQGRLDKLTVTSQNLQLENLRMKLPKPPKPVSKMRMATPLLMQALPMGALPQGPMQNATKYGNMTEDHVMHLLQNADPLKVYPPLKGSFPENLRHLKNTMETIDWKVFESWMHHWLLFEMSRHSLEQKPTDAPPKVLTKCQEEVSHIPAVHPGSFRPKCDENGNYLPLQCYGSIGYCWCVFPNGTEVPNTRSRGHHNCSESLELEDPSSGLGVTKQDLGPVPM
Chain of CD74-ROS1 (P08922 whole entry): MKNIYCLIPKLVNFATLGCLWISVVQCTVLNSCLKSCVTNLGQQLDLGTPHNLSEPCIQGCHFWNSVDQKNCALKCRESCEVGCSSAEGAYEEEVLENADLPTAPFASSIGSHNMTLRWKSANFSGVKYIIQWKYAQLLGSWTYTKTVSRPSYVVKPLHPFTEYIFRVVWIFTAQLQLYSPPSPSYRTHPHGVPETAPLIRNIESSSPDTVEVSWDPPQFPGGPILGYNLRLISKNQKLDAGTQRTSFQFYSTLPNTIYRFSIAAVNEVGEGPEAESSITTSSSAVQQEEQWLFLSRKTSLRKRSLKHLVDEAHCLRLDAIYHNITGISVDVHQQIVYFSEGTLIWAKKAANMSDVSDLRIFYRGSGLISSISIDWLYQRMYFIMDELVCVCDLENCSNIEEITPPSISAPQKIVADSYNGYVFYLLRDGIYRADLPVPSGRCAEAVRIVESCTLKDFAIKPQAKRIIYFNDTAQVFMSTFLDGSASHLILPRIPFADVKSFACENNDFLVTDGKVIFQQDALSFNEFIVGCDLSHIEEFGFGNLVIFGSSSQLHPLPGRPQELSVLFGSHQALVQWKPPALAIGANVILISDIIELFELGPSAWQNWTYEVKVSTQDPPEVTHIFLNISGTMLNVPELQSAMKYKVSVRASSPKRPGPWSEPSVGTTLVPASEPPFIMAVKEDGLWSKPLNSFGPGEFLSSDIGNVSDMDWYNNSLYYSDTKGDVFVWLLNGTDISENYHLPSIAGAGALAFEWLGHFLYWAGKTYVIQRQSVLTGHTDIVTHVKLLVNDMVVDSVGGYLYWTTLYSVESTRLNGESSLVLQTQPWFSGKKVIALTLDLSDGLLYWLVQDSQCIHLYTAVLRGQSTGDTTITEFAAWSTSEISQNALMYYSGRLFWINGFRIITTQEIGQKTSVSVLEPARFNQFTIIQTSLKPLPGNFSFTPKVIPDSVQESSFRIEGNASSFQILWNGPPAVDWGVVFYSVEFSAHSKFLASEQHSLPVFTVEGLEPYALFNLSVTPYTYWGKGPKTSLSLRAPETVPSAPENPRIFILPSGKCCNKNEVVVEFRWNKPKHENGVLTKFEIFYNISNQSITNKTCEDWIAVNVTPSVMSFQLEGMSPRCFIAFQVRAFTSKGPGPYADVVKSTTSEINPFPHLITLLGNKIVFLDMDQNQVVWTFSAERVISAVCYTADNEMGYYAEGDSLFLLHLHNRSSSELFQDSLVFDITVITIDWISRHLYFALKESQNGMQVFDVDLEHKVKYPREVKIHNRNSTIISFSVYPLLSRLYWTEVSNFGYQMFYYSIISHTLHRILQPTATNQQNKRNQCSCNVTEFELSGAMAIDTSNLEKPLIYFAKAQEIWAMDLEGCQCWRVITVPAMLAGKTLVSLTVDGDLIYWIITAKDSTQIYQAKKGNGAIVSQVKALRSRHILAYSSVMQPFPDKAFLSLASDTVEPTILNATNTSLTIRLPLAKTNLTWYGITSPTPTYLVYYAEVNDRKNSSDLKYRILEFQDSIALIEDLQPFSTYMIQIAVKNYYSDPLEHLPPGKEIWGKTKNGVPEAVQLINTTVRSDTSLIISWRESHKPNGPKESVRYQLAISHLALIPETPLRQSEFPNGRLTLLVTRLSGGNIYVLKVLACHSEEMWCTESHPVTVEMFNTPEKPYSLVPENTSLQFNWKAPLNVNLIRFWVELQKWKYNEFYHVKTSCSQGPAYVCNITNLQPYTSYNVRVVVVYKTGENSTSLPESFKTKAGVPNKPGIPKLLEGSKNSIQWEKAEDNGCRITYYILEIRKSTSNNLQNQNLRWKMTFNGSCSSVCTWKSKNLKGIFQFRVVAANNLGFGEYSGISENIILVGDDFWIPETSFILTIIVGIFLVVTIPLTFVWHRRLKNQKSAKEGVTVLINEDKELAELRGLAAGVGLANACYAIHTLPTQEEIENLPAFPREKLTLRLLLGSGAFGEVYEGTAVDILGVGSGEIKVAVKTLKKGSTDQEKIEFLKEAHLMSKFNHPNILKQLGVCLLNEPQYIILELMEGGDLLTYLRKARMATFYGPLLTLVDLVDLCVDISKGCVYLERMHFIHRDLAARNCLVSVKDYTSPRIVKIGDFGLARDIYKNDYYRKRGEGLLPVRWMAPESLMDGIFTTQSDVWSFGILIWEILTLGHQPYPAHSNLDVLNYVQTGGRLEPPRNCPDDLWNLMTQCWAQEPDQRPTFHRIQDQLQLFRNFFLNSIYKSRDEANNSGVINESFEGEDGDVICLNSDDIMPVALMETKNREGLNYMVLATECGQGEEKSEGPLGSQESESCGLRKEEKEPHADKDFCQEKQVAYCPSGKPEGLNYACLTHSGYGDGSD

NCI-H2228 [19] = assay: Induction of FAK degradation in human NCI-H2228 cells at 100 nM incubated for 24 hrs by proteomics analysis; assay type: cell-based; how it was run: as §2
BaF3 [20] = assay: Induction of ROS1 G2032R degradation in mouse BaF3 cells assessed as reduction in ROS1 level by Western blotting analysis; assay type: cell-based; how it was run: as §1
BaF3 [21] = assay: Induction of ROS1 D2033N degradation in mouse BaF3 cells assessed as reduction in ROS1 level by Western blotting analysis; assay type: cell-based; how it was run: as §1
[22] = Induction of ERBB4 (unknown origin) degradation by Western blotting analysis; set-up: species or system Homo sapiens
BaF3 [23] = assay: Induction of ROS1 G2032R/F2075V degradation in mouse BaF3 cells assessed as reduction in p-ROS1 level by Western blotting analysis; assay type: cell-based; how it was run: as §1
BaF3 [24] = assay: Induction of ROS1 D2033N degradation in mouse BaF3 cells assessed as reduction in p-ROS1 level by Western blotting analysis; assay type: cell-based; how it was run: as §1
[25] = target: Proto-oncogene tyrosine-protein kinase ROS (Homo sapiens, UniProt P08922); assay: Induction of ROS1 (unknown origin) degradation by Western blotting analysis
Chain of Proto-oncogene tyrosine-protein kinase ROS (P08922 whole entry): as above
How it was run: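 Ba/F3 cells stably expressing CD74-ROS1 (retroviral transduction, puromycin-selected, IL-3 withdrawn at least 2 weeks before use) were grown in RPMI with 10% FBS and treated with compound diluted from DMSO stock in RPMI. Total ROS1 and p-ROS1 were quantified by WES capillary immunoblot in duplicate experiments. DC50 is the concentration that reduces protein by 50%, and Dmax is the maximal degradation.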

IC50 [1]: > 2 µM
IC50 [2]: 0.0015 µM
Structure (SMILES): C[C@H]1Oc2cc(cnc2N)-c2c(nn(C)c2C#N)CN(C)C(=O)c2ccc(F)cc21 [LORLATINIB]

IC50 (BaF3 [3]): 1.04 µM
DC50 [4]: 0.108 µM
IC50 (BaF3 [5]): 0.113 µM
Structure (SMILES): COc1cc(N2CCC(N3CCN(C4CN(c5cccc6c5C(=O)N(C5CCC(=O)NC5=O)C6=O)C4)CC3)CC2)ccc1Nc1ncc(Cl)c(Nc2ccccc2P(C)(C)=O)n1 (stereo unspecified)
Emax (BaF3 [6]): 77%

IC50 [1]: > 2 µM
Structure (SMILES): COc1cc(N2CCC(N3CCN(C)CC3)CC2)ccc1Nc1ncc(Cl)c(Nc2ccccc2P(C)(C)=O)n1 [BRIGATINIB]

IC50 (BaF3 [3]): 0.087 µM
DC50 [4]: 0.006 µM
IC50 (BaF3 [5]): 0.0112 µM
Structure (SMILES): COc1cc(N2CCC(N3CCN(CC4CCN(c5cccc6c5C(=O)N(C5CCC(=O)NC5=O)C6=O)CC4)CC3)CC2)ccc1Nc1ncc(Cl)c(Nc2ccccc2P(C)(C)=O)n1 (stereo unspecified)
Emax (BaF3 [6]): 99%

IC50 [7]: > 2 µM
IC50 [1]: > 2 µM
Structure (SMILES): C[C@H]1CNC(=O)c2cnn3ccc(nc23)N[C@H](C)c2cc(F)ccc2O1 [REPOTRECTINIB]

DC50 [4]: 0.045 µM
Structure (SMILES): Cc1cc(Nc2ncc(Cl)c(Nc3ccccc3S(=O)(=O)C(C)C)n2)c(OC(C)C)cc1C1CCN(C2CCN(C3CN(c4ccc5c(c4)C(=O)N(C4CCC(=O)NC4=O)C5=O)C3)CC2)CC1 (stereo unspecified)

IC50 (BaF3 [3]): 0.244 µM
DC50 [4]: 0.056 µM
IC50 (BaF3 [5]): 0.041 µM
Structure (SMILES): COc1cc(N2CCC(N3CCN(CC4CN(c5cccc6c5C(=O)N(C5CCC(=O)NC5=O)C6=O)C4)CC3)CC2)ccc1Nc1ncc(Cl)c(Nc2ccccc2P(C)(C)=O)n1 (stereo unspecified)
Emax (BaF3 [6]): 79%

DC50 [4]: 0.011 µM
IC50 (BaF3 [5]): 0.0095 µM
Structure (SMILES): COc1cc(N2CCN(CC3CCN(c4ccc5c(c4)CN(C4CCC(=O)NC4=O)C5=O)CC3)CC2)ccc1Nc1ncc(Cl)c(Nc2ccccc2P(C)(C)=O)n1 (stereo unspecified)
Emax (BaF3 [6]): 93%

DC50 [8]: > 1 µM
DC50 [11]: > 1 µM
DC50 [4]: 0.0038 µM
DC50 [18]: > 1 µM
IC50 (CD74-ROS1): 0.0016 µM
DC50 [22]: > 1 µM
DC50 [25]: 0.0038 µM
Structure (SMILES): COc1cc(N2CCC(N3CCN(CC4CCN(c5ccc6c(c5)CN(C5CCC(=O)NC5=O)C6=O)CC4)CC3)CC2)ccc1Nc1ncc(Cl)c(Nc2ccccc2P(C)(C)=O)n1 (stereo unspecified)
Activity (BaF3 [9]): Dose-Dependent Effect
Activity (BaF3 [10]): Dose-Dependent Effect
Activity (BaF3 [12]): Dose-Dependent Effect
Activity (BaF3 [13]): Dose-Dependent Effect
Activity (NCI-H2228 [14]): Active
Activity (NCI-H2228 [15]): Active
Activity (BaF3 [16]): Dose-Dependent Effect
Activity (BaF3 [17]): Dose-Dependent Effect
Activity (NCI-H2228 [19]): Active
Activity (BaF3 [20]): Dose-Dependent Effect
Activity (BaF3 [21]): Dose-Dependent Effect
Activity (BaF3 [23]): Dose-Dependent Effect
Activity (BaF3 [24]): Dose-Dependent Effect
